From ChEMBL document CHEMBL2176957, “Discovery of a novel noniminosugar acid α glucosidase chaperone series” (J Med Chem, 2012)
≈ marks a conversion by molar mass, not a printed value. Each block holds one molecule with its values, some of them ahead of it. Calls of active or inactive are those of the source. The calls are words filed in the database; no cut-off is given here.

What was measured:
[1] = target: T1, Lysosomal alpha-glucosidase (Homo sapiens, UniProt P10253); test: Inhibition of wild type recombinant GAA preincubated for 5 mins measured after 45 mins using red-shifted dye by fluorescence assay
[2] = target: T1, Lysosomal alpha-glucosidase; test: Inhibition of wild type recombinant GAA preincubated for 5 mins measured after 45 mins using blue-shifted dye by fluorescence assay
[3] = target: T1, Lysosomal alpha-glucosidase; test: Binding affinity at wild type recombinant GAA assessed as thermostabilization of protein at 50 uM incubated at 66 degC for 60 mins
Method in brief: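 GAA incubated at 66 °C for 60 min with compound at 50 μM, compared with room-temperature incubation. Residual enzymatic activity read out and expressed as the ratio of heated to room-temperature activity; DMSO controls run in duplicate.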

[4] = Aqueous solubility in PBS buffer
[5] = target: T1, Lysosomal alpha-glucosidase; test: Increase in translocation of GAA to lysosomes in human wild type skin fibroblasts at 5 uM after 6 days by confocal laser-scanning microscopic analysis
Method in brief: (§1)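 Wild-type primary dermal fibroblasts or Pompe patient fibroblasts (F3248, F0833, F2845; low passage) treated with compound for 5 or 6 days. Fixed in 3% paraformaldehyde, permeabilized with 0.1% Triton X-100, blocked, stained with mouse anti-GAA (Alexa-488) and goat anti-cathepsin D (Alexa-555), DAPI counterstain. Confocal images taken at fixed laser settings; percentage of cells with lysosomal GAA co-localization scored.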

[6] = target: T1, Lysosomal alpha-glucosidase; test: Increase in translocation of GAA to lysosome in human F2845 cells at 5 uM after 5 days by confocal laser-scanning microscopic analysis; assay type: cell-based; method in brief: as §1
Liver = test: Half life in mouse liver microsomes
[7] = target: T1, Lysosomal alpha-glucosidase; test: Increase in translocation of GAA to lysosome in human F3248 cells at 5 uM after 5 days by confocal laser-scanning microscopic analysis; assay type: cell-based; method in brief: as §1
[8] = target: T1, Lysosomal alpha-glucosidase; test: Increase in translocation of GAA to lysosome in human F0833 cells at 5 uM after 5 days by confocal laser-scanning microscopic analysis; assay type: cell-based; method in brief: as §1
[9] = target: T1, Lysosomal alpha-glucosidase; test: Increase in GAA activity in human F2845 cells incubated for 5 days by fluorescence assay relative to vehicle-treated control; assay type: cell-based
Method in brief: (§2)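 Fibroblasts seeded at 5,000 cells/well and treated 5 days, with media and compound renewed on day 3. Assayed directly or after PBS wash and 18 h or 40 h in compound-free medium. Cells were incubated 2 h at 37 °C in pH 4.0 citrate/phosphate buffer with 3 mM 4-MUG and acarbose, then stopped at pH 10. Background subtracted, normalized to vehicle (100%); triplicate, mean ±SD.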

[10] = target: T1, Lysosomal alpha-glucosidase; test: Increase in GAA activity in human wild type skin fibroblasts incubated for 5 days by fluorescence assay relative to vehicle-treated control; method in brief: as §2
[11] = target: T1, Lysosomal alpha-glucosidase; test: Increase in GAA activity in human wild type skin fibroblasts incubated for 5 days followed by 18 to 40 hrs wash out by fluorescence assay relative to vehicle-treated control; method in brief: as §2
[12] = target: T1, Lysosomal alpha-glucosidase; test: Increase in translocation of GAA to lysosomes in human wild type fibroblasts at 15 uM after 6 days confocal laser-scanning microscopic analysis; method in brief: as §1
[13] = Cytotoxicity in human F2845 cells at 5 uM after 6 days by confocal laser-scanning microscopic analysis; assay type: cell-based; settings: f2845, 144 h
Method in brief: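 Primary wild-type dermal fibroblasts and patient-derived Pompe fibroblasts (passage 7) grown on chamber slides and exposed to compound for 5 or 6 days. Viability judged from the cultures examined by immunostaining and confocal microscopy.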

Caco-2 [14] = test: Permeability from apical to basolateral side of human Caco2 cells
[15] = target: T1, Lysosomal alpha-glucosidase; test: Increase in translocation of GAA to lysosome in human F2845 cells at 1 uM after 5 days by confocal laser-scanning microscopic analysis; assay type: cell-based; method in brief: as §1
Caco-2 [16] = test: Permeability from basolateral to apical side of human Caco2 cells
[17] = target: T1, Lysosomal alpha-glucosidase; test: Increase in translocation of GAA to lysosome in human F3248 cells at 1 uM after 5 days by confocal laser-scanning microscopic analysis; assay type: cell-based; method in brief: as §1
[18] = target: T1, Lysosomal alpha-glucosidase; test: Ratio of Kd for wild type recombinant NT-495 labelled GAA to IC50 for wild type recombinant GAA (unknown origin
[19] = target: T1, Lysosomal alpha-glucosidase; test: Binding affinity at wild type recombinant GAA assessed as rise in melting temperature of protein using SYPRO Orange dye by fluorescence assay
Method in brief: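 Thermal shift of recombinant wild-type GAA (1 μM) with SYPRO Orange (5×) in 50 mM citrate buffer pH 5.0 with 100 mM KCl, 10 mM NaCl, 1 mM MgCl2. Six-point compound series, 0.82–200 μM final, 2% DMSO, DMSO controls. Heated 20 to 95 °C at 4.8 °C/s; fluorescence ex 498/em 580 nm; Tm calculated from the melt curve.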

[20] = target: T1, Lysosomal alpha-glucosidase; test: Increase in GAA activity in human F2845 cells incubated for 5 days followed by 18 to 40 hrs wash out by fluorescence assay relative to vehicle-treated control; assay type: cell-based; method in brief: as §2
Caco-2 [21] = test: Efflux ratio from basolateral to apical side to apical to basolateral side of human Caco2 cells; assay type: ADME, cell-based
[22] = target: T1, Lysosomal alpha-glucosidase; test: Increase in translocation of GAA to lysosome in human F0833 cells at 1 uM after 5 days by confocal laser-scanning microscopic analysis; assay type: cell-based; method in brief: as §1

SMILES: CC(=O)c1ccc(N2CCN(S(=O)(=O)c3ccc4c(c3)C(=O)OC4)CC2)cc1
IC50 [1]: Not Active
IC50 [2]: Not Active

SMILES: CC(=O)c1ccc(N2CCN(S(=O)(=O)c3ccc4[nH]c(=O)[nH]c4c3)CC2)cc1
IC50 [1]: Not Active
IC50 [2]: Not Active

SMILES: CC(=O)c1ccc(N2CCN(S(=O)(=O)c3ccc4c(c3)C(Cl)(Cl)C(=O)N4)CC2)cc1
IC50 ([1]; read-out: IC50): 41 µM
IC50 ([2]; read-out: IC50): 32.6 µM

SMILES: O=C1Cc2cc(S(=O)(=O)N3CCN(c4ccc(C(F)(F)F)cc4)CC3)ccc2N1
IC50 [1]: Not Active
IC50 [2]: Not Active

SMILES: O=Cc1ccc(N2CCN(S(=O)(=O)c3ccc4c(c3)CC(=O)N4)CC2)cc1
IC50 ([1]; read-out: IC50): 4.11 µM
IC50 ([2]; read-out: IC50): 3.66 µM

SMILES: CC(=O)c1ccc(N2CCN(S(=O)(=O)c3cc4c(cc3Cl)NC(=O)C4)CC2)cc1
Activity [3]: Active
solubility [4]: 20.8 µM (≈ 9.03 µg/mL)
Activity [5]: 30%
Activity [6]: Active
t1/2 (Liver): > 1 h
Activity [7]: Active
IC50 ([1]; read-out: IC50): 1.63 µM
IC50 ([2]; read-out: IC50): 1.63 µM
Activity [8]: Active
Activity [9]: Active
Activity [10]: Active
Activity [11]: Active
Activity [12]: 40%
Activity [13]: Toxic
Papp (Caco-2 [14]): 54.3 ×10⁻⁶ cm/s
Activity [15]: inactive
Papp (Caco-2 [16]): 30.9 ×10⁻⁶ cm/s
Activity [17]: inactive
Ratio [18]: 20
Activity [19]: Active
Activity [20]: Active
Ratio (Caco-2 [21]): 0.57
Activity [22]: inactive

SMILES: O=C1Cc2cc(S(=O)(=O)N3CCN(c4ccc(CO)cc4)CC3)ccc2N1
IC50 ([1]; read-out: IC50): 13 µM
IC50 ([2]; read-out: IC50): 13 µM

SMILES: CC(=O)c1ccc(N2CCN(S(=O)(=O)c3ccc4c(c3)oc(=O)n4C)CC2)cc1
IC50 [1]: Not Active
IC50 [2]: Not Active

SMILES: O=C1Cc2cc(S(=O)(=O)N3CCN(c4ccc(O)cc4)CC3)ccc2N1
solubility [4]: 37.3 µM (≈ 13.9 µg/mL)
t1/2 (Liver): > 1 h
IC50 ([1]; read-out: IC50): 2.37 µM
IC50 ([2]; read-out: IC50): 1.88 µM
Papp (Caco-2 [14]): 17.8 ×10⁻⁶ cm/s
Papp (Caco-2 [16]): 19.5 ×10⁻⁶ cm/s

SMILES: CC(=O)c1ccc(N2CCN(S(=O)(=O)c3ccc(N4CCCC4=O)cc3)CC2)cc1
IC50 [1]: Not Active
IC50 [2]: Not Active

SMILES: CC(=O)N1CCN(c2ccc(NS(=O)(=O)c3ccc4c(c3)CC(=O)N4)cc2)CC1
IC50 [1]: Not Active
IC50 [2]: Not Active

SMILES: O=C1Cc2cc(S(=O)(=O)N3CCN(c4ccc(F)cc4)CC3)ccc2N1
IC50 [1]: Not Active
IC50 [2]: Not Active

SMILES: N#Cc1ccc(N2CCN(S(=O)(=O)c3ccc4c(c3)CC(=O)N4)CC2)cc1
solubility [4]: 14.9 µM (≈ 5.7 µg/mL)
t1/2 (Liver): 0.95 h
IC50 ([1]; read-out: IC50): 3.26 µM
IC50 ([2]; read-out: IC50): 2.91 µM

SMILES: O=C1Cc2cc(S(=O)(=O)N3CCN(c4ccc(Br)cc4)CC3)ccc2N1
IC50 [1]: Not Active
IC50 [2]: Not Active

SMILES: CC(=O)c1ccc(N2CCN(S(=O)(=O)c3ccc4c(c3)OCC(=O)N4)CC2)cc1
IC50 [1]: Not Active
IC50 [2]: Not Active

SMILES: O=C1Cc2cc(S(=O)(=O)N3CCNCC3)ccc2N1
IC50 [1]: Not Active
IC50 [2]: Not Active

SMILES: CC(=O)c1ccc(N2CCN(C(=O)c3ccc4c(c3)CCC(=O)N4)CC2)cc1
IC50 [1]: Not Active
IC50 [2]: Not Active

SMILES: COC(=O)c1ccc(N2CCN(S(=O)(=O)c3ccc4c(c3)CC(=O)N4)CC2)cc1
IC50 ([1]; read-out: IC50): 36.6 µM
IC50 ([2]; read-out: IC50): 25.9 µM

Results, then the molecule that gave them:

IC50 [1]: Not Active
IC50 [2]: Not Active
SMILES: CC(=O)c1ccc(N2CCN(S(=O)(=O)c3ccc4c(c3)CCCN4C(C)=O)CC2)cc1

IC50 ([1]; read-out: IC50): 3.26 µM
IC50 ([2]; read-out: IC50): 3.66 µM
SMILES: O=C1Cc2cc(S(=O)(=O)N3CCN(c4ccc([N+](=O)[O-])cc4)CC3)ccc2N1

IC50 [1]: Not Active
IC50 [2]: Not Active
SMILES: CC(=O)c1ccc(N2CCN(S(=O)(=O)c3ccc4c(c3)n(C)c(=O)n4C)CC2)cc1

IC50 [1]: Not Active
IC50 [2]: Not Active
SMILES: CC(=O)c1ccc(N2CCN(S(=O)(=O)c3ccc4[nH]c(=O)oc4c3)CC2)cc1

IC50 [1]: Not Active
IC50 [2]: Not Active
SMILES: CC(=O)Nc1ccc(S(=O)(=O)N2CCN(c3ccc(C(C)=O)cc3)CC2)cc1

IC50 ([1]; read-out: IC50): 14.9 µM
IC50 ([2]; read-out: IC50): 14.9 µM
SMILES: O=C1Cc2cc(S(=O)(=O)N3CCN(c4cccc(C(F)(F)F)c4)CC3)ccc2N1

IC50 [1]: Not Active
IC50 [2]: Not Active
SMILES: CC(=O)c1ccc(N2CCN(S(=O)(=O)c3ccc4c(c3)CCCC(=O)N4)CC2)cc1

IC50 [1]: Not Active
IC50 [2]: Not Active
SMILES: CC(=O)c1ccc(N2CCN(S(=O)(=O)c3ccc4c(c3)CC(C)N4C(C)=O)CC2)cc1 (stereo unspecified)

IC50 [1]: Not Active
IC50 [2]: Not Active
SMILES: Cc1ccc(N2CCN(S(=O)(=O)c3ccc4c(c3)CC(=O)N4)CC2)cc1

IC50 ([1]; read-out: IC50): 18.8 µM
IC50 ([2]; read-out: IC50): 23.7 µM
SMILES: COc1ccc(N2CCN(S(=O)(=O)c3ccc4c(c3)CC(=O)N4)CC2)cc1

IC50 [1]: Not Active
IC50 [2]: Not Active
SMILES: CC(=O)c1ccc(N2CCN(C(=O)c3ccc4c(c3)CC(=O)N4)CC2)cc1

IC50 [1]: Not Active
IC50 [2]: Not Active
SMILES: CC(=O)c1ccc(N2CCN(S(=O)(=O)c3ccc4c(c3)CCC(=O)N4)CC2)cc1

IC50 ([1]; read-out: IC50): 94.3 µM
IC50 ([2]; read-out: IC50): 94.3 µM
SMILES: O=C1Cc2cc(S(=O)(=O)N3CCN(c4ccc(Cl)cc4)CC3)ccc2N1

IC50 ([1]; read-out: IC50): 14.9 µM
IC50 ([2]; read-out: IC50): 11.9 µM
SMILES: CC(=O)N1CCN(S(=O)(=O)c2ccc3c(c2)CC(=O)N3)CC1
